Experimental findings from ChEMBL document CHEMBL4725483, “Simultaneous Inhibition of SIRT2 Deacetylase and Defatty-Acylase Activities via a PROTAC Strategy” (ACS Med Chem Lett, 2020) are described below.

Structures are written as SMILES. Calls of active or inactive are those of the source. The calls are words filed in the database; no cut-off is given here.

Assay [1] deals with T1, Protein cereblon/NAD-dependent protein deacetylase sirtuin-3, mitochondrial (Homo sapiens) (UniProt Q9NTG7+Q96SW2). The experiment in a line: Protac activity at CRBN/SIRT3 in human MCF7 cells assessed as SIRT3 degradation at 5 to 10 uM after 48 hrs by immunoblot analysis. The format is cell-based. Particulars: dose microM 5-10, time 48.0 hrs. Put shortly: (§1)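 MCF7 or BT-549 cells exposed to inhibitor at the indicated concentrations for 48 h; SIRT1, SIRT2 and SIRT3 levels read by immunoblot.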
T1 sequence (Q96SW2 whole entry, looked up): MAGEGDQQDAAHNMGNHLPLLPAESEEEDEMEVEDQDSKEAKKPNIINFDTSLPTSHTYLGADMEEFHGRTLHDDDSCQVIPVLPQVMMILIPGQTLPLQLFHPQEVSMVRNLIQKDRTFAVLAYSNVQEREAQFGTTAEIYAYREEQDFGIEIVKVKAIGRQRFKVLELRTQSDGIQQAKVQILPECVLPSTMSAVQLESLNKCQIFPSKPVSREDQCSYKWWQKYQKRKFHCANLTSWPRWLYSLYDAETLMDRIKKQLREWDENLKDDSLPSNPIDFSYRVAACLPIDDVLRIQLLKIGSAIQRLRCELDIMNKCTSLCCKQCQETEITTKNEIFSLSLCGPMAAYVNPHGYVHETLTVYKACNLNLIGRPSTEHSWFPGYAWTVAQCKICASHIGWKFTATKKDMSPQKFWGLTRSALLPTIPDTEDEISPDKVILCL
T1 sequence (Q9NTG7 whole entry, looked up): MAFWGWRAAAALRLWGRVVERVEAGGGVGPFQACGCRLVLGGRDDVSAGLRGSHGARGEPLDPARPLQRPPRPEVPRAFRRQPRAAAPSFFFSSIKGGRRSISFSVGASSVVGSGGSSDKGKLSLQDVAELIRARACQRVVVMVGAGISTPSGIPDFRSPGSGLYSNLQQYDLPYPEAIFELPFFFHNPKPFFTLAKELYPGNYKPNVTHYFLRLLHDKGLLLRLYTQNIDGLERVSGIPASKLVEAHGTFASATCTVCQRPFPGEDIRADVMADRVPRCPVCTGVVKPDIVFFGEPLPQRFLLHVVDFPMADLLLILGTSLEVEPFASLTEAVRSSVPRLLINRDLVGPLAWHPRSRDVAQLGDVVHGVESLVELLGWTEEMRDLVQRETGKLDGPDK

The target in assay [2] is T1, Protein cereblon/NAD-dependent protein deacetylase sirtuin-3, mitochondrial (Homo sapiens). The experiment in a line: Protac activity at CRBN/SIRT3 in human HEK293T cells stably expressing flag-tagged K-Ras4a-G12V assessed as inhibition of SIRT2 defatty-acylation at 1 uM incubated for 48 hrs by immunoblot analysis. The format is cell-based. As to conditions: HEK-293T. Put shortly:
(§2)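 HEK 293T cells stably overexpressing Flag-tagged K-Ras4a-G12V (confirmed by pan-Ras blot) were exposed to 1 μM compound for 48 h. SIRT1, SIRT2 and SIRT3 levels were then read by immunoblot.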

In assay [3] the target is T2, Protein cereblon/NAD-dependent protein deacetylase sirtuin-2 (Homo sapiens) (UniProt Q8IXJ6+Q96SW2). The assay can be described thus: Protac activity at CRBN/SIRT2 in human BT549 cells assessed as SIRT2 degradation at 5 to 10 uM after 48 hrs by immunoblot analysis. Type of assay: cell-based. Particulars: BT-549, dose microM 5-10, time 48.0 hrs. A digest of the protocol:
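Cells exposed to compound at the indicated concentrations for 48 h. SIRT1, SIRT2 and SIRT3 levels were read by immunoblot.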

In assay [4] the target is Protein cereblon/NAD-dependent protein deacetylase sirtuin-1 (Homo sapiens) (UniProt Q96EB6+Q96SW2). The experiment in a line: Protac activity at CRBN/SIRT1 in human BT549 cells assessed as SIRT1 degradation at 5 to 10 uM after 48 hrs by immunoblot analysis. Type of assay: cell-based. As to conditions: BT-549, dose microM 5-10, time 48.0 hrs. A digest of the protocol:
as §1

Assay [5] has as its target T3, NAD-dependent protein deacetylase sirtuin-2 (Homo sapiens, UniProt Q8IXJ6).
T3 sequence (Q8IXJ6 whole entry): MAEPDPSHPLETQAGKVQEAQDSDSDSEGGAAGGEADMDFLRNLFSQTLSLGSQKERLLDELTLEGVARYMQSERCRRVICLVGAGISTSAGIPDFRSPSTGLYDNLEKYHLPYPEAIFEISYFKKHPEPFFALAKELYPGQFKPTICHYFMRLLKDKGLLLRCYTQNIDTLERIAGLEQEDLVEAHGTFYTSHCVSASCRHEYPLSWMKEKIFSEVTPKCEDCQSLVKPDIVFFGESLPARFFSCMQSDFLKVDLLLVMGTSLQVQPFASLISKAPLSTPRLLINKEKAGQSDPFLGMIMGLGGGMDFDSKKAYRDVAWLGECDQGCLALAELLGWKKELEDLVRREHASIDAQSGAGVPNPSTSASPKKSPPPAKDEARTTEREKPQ
The experiment in a line: Inhibition of human SIRT2 defatty-acylation activity using peptide substrate preincubated in presence of NAD+ followed by substrate addition by HPLC analysis. Put shortly:
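SIRT2 defatty-acylase reaction with compound at a range of concentrations. Compound was preincubated with NAD+ and SIRT2 before the peptide substrate was added. IC50 derived from the dose series.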

The target in assay [6] is T3, NAD-dependent protein deacetylase sirtuin-2. The experiment in a line: Inhibition of human SIRT2 defatty-acylation activity using peptide substrate in presence of NAD+ by HPLC analysis.
Assay [7] has as its target T2, Protein cereblon/NAD-dependent protein deacetylase sirtuin-2 (Homo sapiens). The experiment in a line: Protac activity at CRBN/SIRT2 in human MCF7 cells assessed as SIRT2 degradation at 0.5 uM after 48 hrs by immunoblot analysis. The format is cell-based. A digest of the protocol:
(§3)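 MCF7 cells given a range of concentrations below and above 5 μM (0.5 to 50 μM) for 48 h; SIRT2 measured by immunoblot against vehicle-treated cells.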

Assay [8] has the same target. The experiment in a line: Protac activity at CRBN/SIRT2 in human MCF7 cells assessed as SIRT2 degradation at 50 uM after 48 hrs by immunoblot analysis. The format is cell-based. A digest of the protocol: as §3
For assay [9] the target is unchanged. The assay can be described thus: Protac activity at CRBN/SIRT2 in human HEK293T cells assessed as abundance ratio at 5 uM incubated for 16 hrs by TMT global proteomics assay relative to DMSO. Type of assay: cell-based. Particulars: HEK-293T. Put shortly:
(§4)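 HEK 293T cells were treated for 16 h. Global proteome was quantified by Tandem Mass Tag labelling. The abundance ratio of each sirtuin was taken against DMSO-treated cells.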

Assay [10] has as its target T3, NAD-dependent protein deacetylase sirtuin-2. The experiment in a line: Inhibition of human SIRT2 deacetylation activity using H3K9Ac as substrate preincubated for 15 mins in presence of NAD+ by HPLC analysis. A digest of the protocol: (§5)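 In vitro sirtuin reaction mixture with compound at a range of concentrations. Compound was preincubated with NAD+ and the enzyme before the substrate peptide was added. IC50 taken from the concentration series.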

The target of assay [11] is NAD-dependent protein deacylase sirtuin-6 (Homo sapiens, UniProt Q8N6T7). The assay can be described thus: Inhibition of human SIRT6 deacetylation activity using H3K9Ac as substrate preincubated for 15 mins in presence of NAD+ followed by substrate addition by HPLC analysis. Put shortly: as §5
Sequence of NAD-dependent protein deacylase sirtuin-6 (Q8N6T7 whole entry): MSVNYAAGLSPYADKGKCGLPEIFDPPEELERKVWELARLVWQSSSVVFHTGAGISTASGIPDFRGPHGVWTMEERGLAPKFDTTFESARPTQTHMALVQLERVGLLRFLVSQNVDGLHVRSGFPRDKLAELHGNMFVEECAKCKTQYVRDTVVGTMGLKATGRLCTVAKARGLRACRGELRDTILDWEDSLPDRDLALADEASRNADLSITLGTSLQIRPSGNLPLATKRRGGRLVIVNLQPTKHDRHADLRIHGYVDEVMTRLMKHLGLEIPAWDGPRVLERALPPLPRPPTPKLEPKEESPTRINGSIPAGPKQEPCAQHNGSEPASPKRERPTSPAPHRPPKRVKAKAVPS
In assay [12] the target is Protein cereblon/NAD-dependent protein deacylase sirtuin-6 (Homo sapiens) (UniProt Q8N6T7+Q96SW2). The assay can be described thus: Protac activity at CRBN/SIRT6 in human HEK293T cells assessed as abundance ratio at 5 uM incubated for 16 hrs by TMT global proteomics assay relative to DMSO. The format is cell-based. Particulars: HEK-293T. Put shortly:
as §4

The target of assay [13] is T2, Protein cereblon/NAD-dependent protein deacetylase sirtuin-2 (Homo sapiens). The experiment in a line: Protac activity at CRBN/SIRT2 in human HEK293T cells stably expressing flag-tagged K-Ras4a-G12V assessed as inhibition of SIRT2 defatty-acylation at 1 uM incubated for 48 hrs by immunoblot analysis. The format is cell-based. As to conditions: HEK-293T. A digest of the protocol: as §2

The species named for the next assay is Homo sapiens. The experiment in a line: Selectivity ratio of IC50 for inhibition of human SIRT1 deacetylation activity to IC50 for inhibition of human SIRT2 deacetylation activity. Put shortly:
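Ratio of SIRT1 deacetylase IC50 to SIRT2 deacetylase IC50, both measured with compound, NAD+ and enzyme preincubated before peptide substrate addition.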

In assay [14] the target is NAD-dependent protein deacylase sirtuin-5, mitochondrial (Homo sapiens, UniProt Q9NXA8). The assay can be described thus: Inhibition of human SIRT5 deacetylation activity using H3K9Ac as substrate preincubated for 15 mins in presence of NAD+ followed by substrate addition by HPLC analysis. A digest of the protocol:
as §5

For another assay, the system named is MCF7. The assay can be described thus: Cytotoxicity against human MCF7 cells assessed as reduction in cell viability after 72 hrs. Type of assay: functional, cell-based. A digest of the protocol:
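Cells incubated with compound or thalidomide for 72 h; cell viability read out at the end of exposure.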

T2 sequence (Q96SW2 whole entry, looked up, one chain of several): as the sequence (Q96SW2 whole entry, looked up) above
Sequence of Protein cereblon/NAD-dependent protein deacylase sirtuin-6 (Homo sapiens) (Q8N6T7 2-355 limits assumed): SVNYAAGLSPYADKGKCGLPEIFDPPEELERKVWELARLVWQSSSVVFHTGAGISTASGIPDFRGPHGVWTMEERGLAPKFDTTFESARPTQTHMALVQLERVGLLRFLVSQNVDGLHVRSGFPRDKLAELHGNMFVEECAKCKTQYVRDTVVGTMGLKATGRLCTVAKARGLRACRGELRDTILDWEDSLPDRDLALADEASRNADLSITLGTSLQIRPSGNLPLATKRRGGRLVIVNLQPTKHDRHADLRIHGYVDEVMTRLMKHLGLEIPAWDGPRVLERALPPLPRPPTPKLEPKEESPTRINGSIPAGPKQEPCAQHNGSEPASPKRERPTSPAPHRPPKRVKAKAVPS
Sequence of Protein cereblon/NAD-dependent protein deacylase sirtuin-6 (Homo sapiens) (Q96SW2 whole entry partner): as the sequence (Q96SW2 whole entry, looked up) above
Sequence of Protein cereblon/NAD-dependent protein deacetylase sirtuin-1 (Homo sapiens) (Q96EB6 whole entry, looked up): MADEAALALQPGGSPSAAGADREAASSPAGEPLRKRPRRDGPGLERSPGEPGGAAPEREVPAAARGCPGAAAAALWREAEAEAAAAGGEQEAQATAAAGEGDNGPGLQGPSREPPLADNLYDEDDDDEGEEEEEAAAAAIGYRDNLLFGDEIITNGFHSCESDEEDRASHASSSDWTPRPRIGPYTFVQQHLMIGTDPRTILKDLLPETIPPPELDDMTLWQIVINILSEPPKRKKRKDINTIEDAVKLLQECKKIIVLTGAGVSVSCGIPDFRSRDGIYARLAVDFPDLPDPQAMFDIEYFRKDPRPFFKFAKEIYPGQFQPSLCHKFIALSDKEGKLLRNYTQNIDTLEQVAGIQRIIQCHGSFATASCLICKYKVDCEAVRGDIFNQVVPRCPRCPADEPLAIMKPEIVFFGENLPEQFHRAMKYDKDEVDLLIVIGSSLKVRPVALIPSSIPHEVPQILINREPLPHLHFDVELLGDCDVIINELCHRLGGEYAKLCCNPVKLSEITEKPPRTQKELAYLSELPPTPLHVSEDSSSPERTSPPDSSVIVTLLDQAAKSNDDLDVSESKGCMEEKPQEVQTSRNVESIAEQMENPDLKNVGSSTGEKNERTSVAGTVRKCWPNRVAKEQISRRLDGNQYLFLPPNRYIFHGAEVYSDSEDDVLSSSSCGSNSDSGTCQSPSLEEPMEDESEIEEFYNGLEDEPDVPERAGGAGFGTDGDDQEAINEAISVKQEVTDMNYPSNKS
Sequence of Protein cereblon/NAD-dependent protein deacetylase sirtuin-1 (Homo sapiens) (Q96SW2 whole entry, looked up): as the sequence (Q96SW2 whole entry, looked up) above
Sequence of NAD-dependent protein deacylase sirtuin-5, mitochondrial (Q9NXA8 whole entry): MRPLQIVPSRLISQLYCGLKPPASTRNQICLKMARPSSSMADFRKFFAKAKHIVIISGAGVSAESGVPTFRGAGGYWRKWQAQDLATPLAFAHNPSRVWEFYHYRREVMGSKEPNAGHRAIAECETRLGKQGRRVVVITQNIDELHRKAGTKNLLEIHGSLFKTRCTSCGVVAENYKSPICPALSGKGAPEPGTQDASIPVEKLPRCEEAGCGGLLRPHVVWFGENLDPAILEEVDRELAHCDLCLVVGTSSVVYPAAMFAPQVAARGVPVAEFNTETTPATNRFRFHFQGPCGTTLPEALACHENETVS

On to `CCCCCCCCCCCCCC(=S)NCCCC[C@H](NC(=O)CCOCCOCCOCCOCCNc1cccc2c1C(=O)N(C1CCC(=O)NC1=O)C2=O)C(=O)Nc1ccccc1` (stereo partly specified), for which the result in [1], in assay [2], in assay [4], in [8] and in assay [12] was inactive. Moreover, the result (in [3]; in [7]; in [13]; with MCF7) was Active. Also, the half-inhibitory concentration (IC50) in assay [5] was 110 nM; in assay [6] it was greater than 83000 nM; in assay [10], 78 nM; in assay [11], greater than 83000 nM; in assay [14], greater than 83000 nM. For the same compound, in [9], the Ratio turned out to be 0.36. Also, the Ratio IC50 in the assay filed under Homo sapiens was determined as 500.
